The values that follow come from ChEMBL document CHEMBL4261504, “Identification of steroid-like natural products as antiplasmodial agents by 2D and 3D similarity-based virtual screening” (Medchemcomm, 2017).

For one series, the system named is Plasmodium falciparum. Kind of series: Antimalarial activity against Plasmodium falciparum NF54 infected in human erythrocytes assessed as reduction in [3H]hypoxanthine incorporation preincubated for 48 hrs followed by [3H]hypoxanthine addition measured after 24 hrs by liquid scintillation counting. It is filed as functional, organism-based. A digest of the protocol:
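Chloroquine-sensitive P. falciparum NF54 was tested in a modified [3H]hypoxanthine incorporation assay. Test compounds were run up to 20 μM, and fusidic acid was tested above that. Chloroquine, artesunate and fusidic acid served as positive controls. Compound purity was ≥95%. IC50 is the mean of at least 2 independent experiments.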

Another series deals with CHO. Kind of series: Cytotoxicity against CHO cells by MTT assay. Type of series: cell-based. The conditions noted are these: Cricetulus griseus. A digest of the protocol:
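Mammalian Chinese hamster ovary (CHO) cell line, with emetine as the positive control. Test samples were of ≥95% purity. Cytotoxicity is reported as IC50.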
(Tetrazolium dyes change colour on reduction, which living cells bring about.)

Series [1] in a line: Selectivity index, ratio of IC50 for CHO cells to IC50 for Plasmodium falciparum NF54 infected in human erythrocytes. It is filed as toxicity, cell-based. The conditions noted are these: Chinese hamster, read-out: Ratio IC50. In short, it runs like this: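 SI was calculated as the IC50 against Chinese hamster ovary (CHO) cells divided by the IC50 against P. falciparum NF54. The NF54 value came from the [3H]hypoxanthine incorporation assay. Emetine was the positive control for CHO cytotoxicity.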

The structures appear in SMILES notation.

`CC(=O)[C@@]12O[C@@H]1C[C@H]1[C@H]3CC=C4[C@@H](CC[C@@H](O)C4(C)C)[C@]3(C)C(=O)C[C@@]12C`: in the series with Plasmodium falciparum, the concentration for half-maximal inhibition (IC50) – broadly, the concentration that gives 50% inhibition – was greater than 20 µM. As to `COC(=O)CC[C@@H](C)[C@H]1CC[C@@H]2[C@H]3[C@H](OC(C)=O)C[C@H]4C[C@H](OC(C)=O)CC[C@]4(C)[C@H]3C[C@H](OC(C)=O)[C@@]21C`, the IC50 with CHO is 141 µM; with Plasmodium falciparum, 3.45 µM. Also, the selectivity ratio in series [1] turned out to be 40.9. As for `CC(=O)O[C@H]1CC[C@@]2(C)C(=CC[C@@H]3[C@H]4CCC[C@@]4(C)CC[C@H]32)C1`, the IC50 with Plasmodium falciparum is greater than 20 µM. Same read-out and setting: then `CC(=O)O[C@H]1CC[C@]2(C)[C@H]3CC[C@@]4(C)[C@H](CC[C@@H]4[C@H](C)CCCC(C)C)[C@@H]3C[C@@H](O)[C@]2(O)C1`, with greater than 20 µM; and `CC(=O)O[C@H]1CC[C@@H]2[C@H]3CC[C@@]4(O)[C@H](CCC[C@@H]4O)[C@H]3CC[C@]12C`, with greater than 20 µM; and `CC(C)CCC[C@@H](C)[C@H]1CC[C@@H]2[C@@H]3C[C@H](O)[C@]4(O)C(=O)CCC[C@]4(C)[C@H]3CC[C@@]21C`, with greater than 20 µM. On to `CC[C@H]1CC[C@@]2(C)[C@H]3C[C@H]4O[C@@]45[C@@H](CC[C@@H](O)C5(C)C)[C@@H]3C(=O)C[C@@]12C`, for which the IC50 in the series on Plasmodium falciparum is greater than 20 µM. The same measure, in the same setting: the figure for `CC(=O)O[C@H]1C[C@@H](O)[C@]2(O)CC[C@@H]3[C@H]4CC[C@H]([C@H](C)CCCC(C)C)[C@@]4(C)CC[C@@H]3[C@@]2(C)C1` is 13.1 µM; for `CC(=O)OC[C@@]12C(=O)C[C@@]3(C)[C@H](C(C)=O)CC[C@@]3(C)[C@@H]1C[C@H]1O[C@@]13[C@H]2CC[C@@H](OC(C)=O)C3(C)C` it is greater than 20 µM; for `COc1ccc2c(c1)CC[C@@H]1[C@@H]2CC[C@]2(C)C3(CC[C@@]12C=O)SCCS3` it is greater than 20 µM. On the same count and under the same terms, the figure for `CC(=O)O[C@H]1C[C@@H]2[C@H]3CC[C@H]([C@H](C)CCCC(C)C)[C@@]3(C)CC[C@@H]2[C@@]2(C)CCC[C@@H](O)[C@]12O` is greater than 20 µM; for `CC(=O)O[C@@H]1CC[C@]2(C)[C@H]3CC[C@@]4(C)[C@@H]([C@@H](C)CCCC(C)C)CC[C@H]4[C@@H]3CC[C@@]2(O)[C@@H]1O` it is greater than 20 µM.

For `CC(=O)O[C@H]1C(=O)C[C@@H]2C(=CC[C@H]3[C@@]2(C)C(=O)C[C@]2(C)C(C(C)=O)=CC[C@@]32C)C1(C)C`, the IC50 in the series on Plasmodium falciparum worked out at 19.8 µM. The same measure, in the same setting: the figure for `C[C@@H]1CC[C@@]2(OC1)O[C@H]1C[C@H]3[C@@H]4CC[C@H]5C[C@@H](O)CC[C@]5(C)C4=CC(=O)[C@]3(C)[C@H]1[C@@H]2C` is greater than 20 µM; for `CC(=O)O[C@H]1CC[C@@H]2[C@@H]3C[C@H](OC(C)=O)[C@@]45O[C@@H]4CCC[C@]5(C)[C@H]3CC[C@]12C` it is greater than 20 µM. As to `CC(=O)O[C@@H]1C[C@@]2(C)[C@@H]3CC=C4[C@@H](CC(=O)C4(C)C)[C@]3(C)C(=O)C[C@]2(C)[C@H]1C(C)=O`, in the series with Plasmodium falciparum, the IC50 is greater than 20 µM. On the same count and under the same terms, the figure for `CC(=O)O[C@H]1CC[C@@H]2[C@H]3C[C@@H](O)[C@@]4(O)CCCC[C@H]4[C@@H]3CC[C@]12C` is greater than 20 µM; for `COc1ccc2c(c1)CC[C@@H]1[C@H]3[C@H](OCc4ccccc4)CC4(OCCO4)[C@H]3CC[C@@H]21` it is 7 µM; for `COc1ccc2c(c1)CC[C@H]1[C@@H]2CC[C@@]2(C)[C@]13C=C[C@@]2(C(C)=O)[C@@H](S(=O)(=O)c1ccccc1)C3` it is greater than 20 µM.

In the case of `CC(=O)OC(C)(C)/C=C/C(=O)[C@](C)(O)[C@H]1[C@@H](O)C[C@@]2(C)[C@@H]3CC=C4[C@@H](CC[C@H](O)C4(C)C)[C@]3(CO)C(=O)C[C@]12C`, the IC50 amounted to 8.51 µM with CHO and 1.76 µM with Plasmodium falciparum. Besides, the selectivity ratio in series [1] was determined as 4.83. As to `CC1(C)CCC[C@H]2[C@]3(C)CC[C@]4(C)CCC[C@H]4[C@H]3C[C@@H](O)[C@@]21O`, the IC50 in the series on Plasmodium falciparum came to 15.8 µM. On the same count and under the same terms, then `CC(=O)O[C@@H]1C[C@H]2[C@@](C)(C(=O)C[C@]3(C)[C@@H](C(C)=O)CC[C@@]23C)[C@@H]2CCC(=O)C(C)(C)[C@@]12O`, with greater than 20 µM. Consider `CC(=O)OC(C)(C)/C=C/C(=O)[C@](C)(O)[C@H]1[C@H](O)C[C@@]2(C)[C@@H]3CC=C4[C@@H](C[C@H](O)C(=O)C4(C)C)[C@]3(C)C(=O)C[C@]12C`, for which the IC50 with CHO turned out to be 1.99 µM; with Plasmodium falciparum, 1.39 µM. In addition, the selectivity ratio in series [1] came out at 1.43. As for `C[C@H]1[C@H](OC(=O)CCC(=O)O)O[C@@H]2O[C@@]3(C)CC[C@H]4[C@H](C)CC[C@@H]1[C@@]24OO3` [ARTESUNATE], the IC50 in the series on Plasmodium falciparum came out at 0.004 µM. Same read-out and setting: the figure for `C[C@H](CCC(=O)O)[C@H]1CC[C@H]2[C@@H]3[C@H](O)C[C@@H]4C[C@H](O)CC[C@]4(C)[C@H]3C[C@H](O)[C@]12C` [CHOLIC ACID] is greater than 20 µM.

For the compound `CC(=O)OC(C)(C)/C=C/C(=O)[C@](C)(O)[C@H]1[C@H](O)C[C@@]2(C)[C@@H]3CC=C4[C@@H](C[C@H](O)C(=O)C4(C)C)[C@]3(CO)C(=O)C[C@]12C` [CUCURBITACIN A], the IC50 stood at 55.2 µM with CHO and 2.92 µM with Plasmodium falciparum. For the same compound, the selectivity ratio in series [1] was 18.9.

On to `C[C@@H]1CC[C@@]2(OC1)O[C@H]1C[C@H]3[C@@H]4CC=C5C[C@@H](O)CC[C@]5(C)[C@H]4CC[C@]3(C)[C@H]1[C@@H]2C` [DISOGENIN], for which the IC50 with Plasmodium falciparum was greater than 20 µM.

Turning to `CC(=O)O[C@H]1C[C@@]2(C)[C@@H](C[C@@H](O)[C@H]3[C@@]4(C)CC[C@@H](O)[C@@H](C)[C@@H]4CC[C@@]32C)/C1=C(\CCC=C(C)C)C(=O)O` [FUSIDIC ACID], in the series on CHO, the IC50 is 194 µM.
